Measured values published in ChEMBL document CHEMBL3124882, “Semi-synthesis of acylated triterpenes from olive-oil industry wastes for the development of anticancer and anti-HIV agents” (Eur J Med Chem, 2014).
pIC50: −log10 of the molar value.

Tests used:
Protease = Protease (Human immunodeficiency virus 1, UniProt Q9YQ12); experiment: Inhibition of HIV1 recombinant protease expressed in Escherichia coli using Abz-Ala-Arg-Val-Nle-Tyr(NO2)-Glu-Ala-Nle-NH2 as substrate by FRET assay
B16-F10 [1] = experiment: Induction of apoptosis in mouse B16F10 cells assessed as total apoptotic cells at 2 X IC50 after 72 hrs by annexin V-FITC/propidium iodide staining-based FACS analysis (reference value: 13.7 +/- 2.7%); assay type: functional
B16-F10 [2] = experiment: Induction of apoptosis in mouse B16F10 cells assessed as necrotic cells at IC50 after 72 hrs by annexin V-FITC/propidium iodide staining-based FACS analysis (reference value: 4.0 +/- 0.6%); assay type: functional
B16-F10 [3] = experiment: Induction of apoptosis in mouse B16F10 cells assessed as late apoptotic cells at 2 X IC50 after 72 hrs by annexin V-FITC/propidium iodide staining-based FACS analysis (reference value: 9.8 +/- 2.2%); assay type: functional
B16-F10 [4] = experiment: Induction of apoptosis in mouse B16F10 cells assessed as early apoptotic cells at IC50 after 72 hrs by annexin V-FITC/propidium iodide staining-based FACS analysis (reference value: 3.9 +/- 0.4%); assay type: functional
B16-F10 [5] = experiment: Cytotoxicity against mouse B16F10 cells after 72 hrs by MTT assay; assay type: functional, cell-based; details: B16-F10, 72 h
Summary of the method: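 B16F10 cells (DMEM, 2 mM glutamine, 10% heat-inactivated FCS, penicillin/streptomycin; subconfluent) seeded at 11·10^3 per well and exposed to 0–80 µg/mL for 72 h. Compounds were diluted from a 10 mg/mL stock in 50% DMSO/PBS. MTT 0.5 mg/mL for 2 h, formazan dissolved in DMSO, absorbance at 550 nm. Viability is relative to untreated controls; IC50 from four assays of six replicates, mean ± S.E.M.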

B16-F10 [6] = experiment: Induction of apoptosis in mouse B16F10 cells assessed as normal cells at IC50 after 72 hrs by annexin V-FITC/propidium iodide staining-based FACS analysis (reference value: 77.9 +/- 1.5%); assay type: functional
B16-F10 [7] = experiment: Induction of apoptosis in mouse B16F10 cells assessed as late apoptotic cells at IC50 after 72 hrs by annexin V-FITC/propidium iodide staining-based FACS analysis (reference value: 9.8 +/- 2.2%); assay type: functional
B16-F10 [8] = experiment: Induction of apoptosis in mouse B16F10 cells assessed as normal cells at 2 X IC50 after 72 hrs by annexin V-FITC/propidium iodide staining-based FACS analysis (reference value: 77.9 +/- 1.5%); assay type: functional
B16-F10 [9] = experiment: Induction of apoptosis in mouse B16F10 cells assessed as total apoptotic cells at IC50 after 72 hrs by annexin V-FITC/propidium iodide staining-based FACS analysis (reference value: 13.7 +/- 2.7%); assay type: functional
B16-F10 [10] = experiment: Induction of apoptosis in mouse B16F10 cells assessed as early apoptotic cells at 2 X IC50 after 72 hrs by annexin V-FITC/propidium iodide staining-based FACS analysis (reference value: 3.9 +/- 0.4%); assay type: functional
B16-F10 [11] = experiment: Induction of apoptosis in mouse B16F10 cells assessed as necrotic cells at 2 X IC50 after 72 hrs by annexin V-FITC/propidium iodide staining-based FACS analysis (reference value: 4.0 +/- 0.6%); assay type: functional

Chain of Protease (Q9YQ12 whole entry): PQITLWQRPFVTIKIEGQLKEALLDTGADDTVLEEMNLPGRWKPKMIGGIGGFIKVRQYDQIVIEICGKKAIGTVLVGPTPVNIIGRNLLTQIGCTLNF

CC(C)(CC(=O)O)CC(=O)O[C@@H]1C[C@]2(C)[C@H]3CC=C4[C@@H]5CC(C)(C)CC[C@]5(C(=O)O)CC[C@@]4(C)[C@]3(C)CC[C@H]2C(C)(C)[C@H]1OC(=O)CC(C)(C)CC(=O)O
pIC50 (Protease): 4.56

CCCC(=O)O[C@@H]1C[C@]2(C)[C@H]3CC=C4[C@@H]5CC(C)(C)CC[C@]5(C(=O)O)CC[C@@]4(C)[C@]3(C)CC[C@H]2C(C)(C)[C@H]1OC(=O)CCC
pIC50 (Protease): 4.51

CC1(C)CC[C@]2(C(=O)O)CC[C@]3(C)C(=CC[C@@H]4[C@@]5(C)C[C@@H](OC(=O)CCCC(=O)O)[C@H](O)C(C)(C)[C@@H]5CC[C@]43C)[C@@H]2C1
pIC50 (Protease): 5.49

CC1(C)CC[C@]2(C(=O)O)CC[C@]3(C)C(=CC[C@@H]4[C@@]5(C)CC[C@H](O)C(C)(C)[C@@H]5CC[C@]43C)[C@@H]2C1 [OLEANOLIC_ACID]
Activity (B16-F10 [1]): 41.5% | Activity (B16-F10 [2]): 10.1% | Activity (B16-F10 [3]): 12.4% | Activity (B16-F10 [4]): 16.4% | pIC50 (Protease): 4.24 | pIC50 (B16-F10 [5]): 3.97 | Activity (B16-F10 [6]): 44.9% | Activity (B16-F10 [7]): 28.2% | Activity (B16-F10 [8]): 49.8% | Activity (B16-F10 [9]): 44.6% | Activity (B16-F10 [10]): 29.1% | Activity (B16-F10 [11]): 8.7%

CC(C)(CC(=O)O)CC(=O)O[C@@H]1C[C@]2(C)[C@H]3CC=C4[C@@H]5CC(C)(C)CC[C@]5(C(=O)O)CC[C@@]4(C)[C@]3(C)CC[C@H]2C(C)(C)[C@H]1O
pIC50 (Protease): 4.84

CC1(C)CC[C@]2(C(=O)O)CC[C@]3(C)C(=CC[C@@H]4[C@@]5(C)C[C@@H](OC(=O)c6ccccc6C(=O)O)[C@H](O)C(C)(C)[C@@H]5CC[C@]43C)[C@@H]2C1
pIC50 (Protease): 4.85

CC1(C)CC[C@]2(C(=O)OCc3ccccc3)CC[C@]3(C)C(=CC[C@@H]4[C@@]5(C)C[C@@H](OC(=O)CCCC(=O)O)[C@H](OC(=O)CCCC(=O)O)C(C)(C)[C@@H]5CC[C@]43C)[C@@H]2C1
pIC50 (Protease): 5.41

CC1(C)CC[C@]2(C(=O)OCc3ccccc3)CC[C@]3(C)C(=CC[C@@H]4[C@@]5(C)C[C@@H](O)[C@H](O)C(C)(C)[C@@H]5CC[C@]43C)[C@@H]2C1 [BENZYL MASLINATE]
Activity (B16-F10 [1]): 88.4% | Activity (B16-F10 [2]): 0.3% | Activity (B16-F10 [3]): 2.2% | Activity (B16-F10 [4]): 84.2% | pIC50 (B16-F10 [5]): 4.72 | Activity (B16-F10 [6]): 5% | Activity (B16-F10 [7]): 10.6% | Activity (B16-F10 [8]): 11.3% | Activity (B16-F10 [9]): 94.7% | Activity (B16-F10 [10]): 86.2% | Activity (B16-F10 [11]): 0.1%

CC1(C)CC[C@]2(C(=O)O)CC[C@]3(C)C(=CC[C@@H]4[C@@]5(C)C[C@@H](OC(=O)c6ccccc6C(=O)O)[C@H](OC(=O)c6ccccc6C(=O)O)C(C)(C)[C@@H]5CC[C@]43C)[C@@H]2C1
pIC50 (Protease): 5.64

CC1(C)CC[C@]2(C(=O)O)CC[C@]3(C)C(=CC[C@@H]4[C@@]5(C)CC[C@H](OC(=O)CCCC(=O)O)C(C)(C)[C@@H]5CC[C@]43C)[C@@H]2C1
pIC50 (Protease): 6.25

CC1(C)CC[C@]2(C(=O)OCc3ccccc3)CC[C@]3(C)C(=CC[C@@H]4[C@@]5(C)C[C@@H](OC(=O)CCC(=O)O)[C@H](OC(=O)CCC(=O)O)C(C)(C)[C@@H]5CC[C@]43C)[C@@H]2C1
pIC50 (Protease): 5.28

CC1(C)CC[C@]2(C(=O)OCc3ccccc3)CC[C@]3(C)C(=CC[C@@H]4[C@@]5(C)C[C@@H](OC(=O)CCC(=O)O)[C@H](O)C(C)(C)[C@@H]5CC[C@]43C)[C@@H]2C1
pIC50 (Protease): 4.81

CC1(C)CC[C@]2(C(=O)OCc3ccccc3)CC[C@]3(C)C(=CC[C@@H]4[C@@]5(C)C[C@@H](OC(=O)c6ccccc6C(=O)O)[C@H](OC(=O)c6ccccc6C(=O)O)C(C)(C)[C@@H]5CC[C@]43C)[C@@H]2C1
pIC50 (Protease): 5.72
